Measurements from publication PMC3478735 (ACS Nano, 2012).

Assays:
[1] = tested on: HeLa cells; experiment: Endosomal escape, codelivery of Calcein, fluorescence microscopy; format: cell-based, human
Summary of the method: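 HeLa cells plated 48 h ahead to ≥70% confluence. Calcein 0.25 mM added alone or with nanocomplexes (100 nM siRNA) in DMEM + 10% bovine serum, 1 h, 37 °C. Cells washed three times in PBS and imaged live (FITC filter). Cells with diffuse cytoplasmic fluorescence counted in ≥8 random fields, normalised to total cells (500–800 per carrier per experiment), reported as mean % per field.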

[2] = tested on: HeLa cells; experiment: Uptake of myr-TP-LyP-1 nanocomplexes in the presence of endocytosis inhibitors; format: cell-based, human; details: inhibitor 1 h at 37 °C, then nanocomplexes (2 μM peptide, 100 nM siRNA) 1 h, flow cytometry
Summary of the method: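 HeLa cells at ~70% confluence. Small-molecule inhibitors applied 1 h at 37 °C. Then nanocomplexes of labelled peptide (2 μM) with GFP siRNA (100 nM) added for a further 1 h at 37 °C. Cells washed three times with cold PBS, trypsinised, and uptake read by flow cytometry.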

Row | Structure (SMILES) | endosomal escape [1] | uptake of myr-TP-LyP-1 nanocomplexes in the presence of the inhibitor [2]
1 | C[C@@H](O)[C@@H]1NC(=O)[C@H](CCCNC(=N)N)NC(=O)[C@H](CCCCN)NC(=O)[C@H](CC(N)=O)NC(=O)CNC(=O)[C@@H](N)CSSC[C@@H](C(=O)O)NC(=O)CNC(=O)[C@H](CCCNC(=N)N)NC1=O [LyP-1] | little or no endosomal escape | –
2 | CCCCCCCCCC(=O)NC(CN1CCOCC1)C(O)c1ccccc1 (stereo not shown) [PDMP] | – | significantly decreased
3 | N=C(N)NC(=O)c1nc(Cl)c(N)nc1N [amiloride] | – | significantly decreased
4 | OCC1OC(O)CC(O)C1O (stereo not shown) [deoxyglucose] | – | significantly decreased
